From ChEMBL document CHEMBL2429848, “Proanthocyanidins from Spenceria ramalana and their effects on AGE formation in vitro and hyaloid-retinal vessel dilation in larval zebrafish in vivo” (J Nat Prod, 2013)
Active and inactive are the calls of the source. No cut-off for these calls is given here.

How the values were obtained:
Danio rerio [1] = organism: Danio rerio; experiment: Toxicity in zebrafish flk:EGFP transgenic embryo at 10 to 20 uM treated 1 day post fertilization to 6 days post fertilization; format: organism-based; details: in vivo
Danio rerio [2] = organism: Danio rerio; experiment: Antidiabetic retinopathic activity in zebrafish flk:EGFP transgenic embryo assessed as reduction of high glucose-induced dilation of hyaloidretinal vessels at 20 uM treated 1 day postfertilization to 6 days postfertilization relative to control; format: functional; set-up: scale not given: the % may be the effect or the level left
Method in brief: (§1)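 flk:EGFP transgenic embryos, five per well, were kept from 1 dpf in egg water with 30 mM glucose plus compound (10 or 20 μM) until 6 dpf. They were then fixed in 4% PFA, and lenses were isolated with the optic disc up and imaged by fluorescence. Diameters were taken in 3–4 main branches up to the first sub-branch. Percentage inhibition = [1 − (Tn − Cav)/(HGav − Cav)] × 100, from three independent experiments.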

Danio rerio [3] = organism: Danio rerio; experiment: Antidiabetic retinopathic activity in zebrafish flk:EGFP transgenic embryo assessed as reduction of high glucose-induced dilation of hyaloidretinal vessels at 10 uM treated 1 day postfertilization to 6 days postfertilization relative to control; format: functional; set-up: scale not given: the % may be the effect or the level left; method in brief: as §1
[4] = Antiglycation activity assessed as inhibition of advanced glycation end product formation after 7 days by spectrofluorometric analysis; format: physicochemical
Method in brief: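 Bovine serum albumin (10 mg/mL) in 50 mM phosphate buffer pH 7.4 with 0.02% sodium azide was mixed with 0.2 M fructose/glucose solution and serially diluted compound, with aminoguanidine as positive control. Samples were incubated 7 days at 37 °C and fluorescence read at ex 350/em 450 nm, in triplicate. IC50 came from least-squares regression of log concentration against remaining activity.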

Danio rerio [5] = organism: Danio rerio; experiment: Antidiabetic retinopathic activity in zebrafish flk:EGFP transgenic embryo assessed as reduction of high glucose-induced dilation of hyaloidretinal vessels at 10 to 20 uM treated 1 day post fertilization to 6 days post fertilization; format: functional, organism-based; method in brief: as §1

Structure (SMILES)	IC50 [4] [µM]	Activity (Danio rerio [1])	Activity (Danio rerio [2]) [%]	Activity (Danio rerio [3]) [%]	Activity (Danio rerio [5])
N=C(N)NN [PIMAGEDINE]	966	–	–	–	–
Oc1ccc([C@H]2Oc3c(c(O)cc4c3[C@@H]3c5c(O)cc(O)cc5O[C@](c5ccc(O)cc5)(O4)[C@H]3O)C[C@@H]2O)cc1	33.5	–	–	–	Active
OC[C@H]1O[C@@H](O[C@@H]2Cc3c(O)cc4c(c3O[C@H]2c2ccc(O)cc2)[C@@H]2c3c(O)cc(O)cc3O[C@](c3ccc(O)cc3)(O4)[C@H]2O)[C@H](O)[C@@H](O)[C@@H]1O	32.1	–	–	–	Active
Oc1cc(O)c2c(c1)O[C@H](c1ccc(O)c(O)c1)[C@H](O)C2 [(-)-EPICATECHIN]	13.6	–	–	–	–
O=C(O[C@@H]1Cc2c(O)cc(O)cc2O[C@@H]1c1ccc(O)c(O)c1)c1cc(O)c(O)c(O)c1 [EPICATECHIN GALLATE]	15.1	–	–	–	–
Oc1ccc([C@@]23Oc4cc(O)cc(O)c4[C@@H](c4c(cc(O)c5c4O[C@H](c4ccc(O)c(O)c4)[C@@H](O)C5)O2)[C@@H]3O)cc1	14.1	–	104	–	–

The next lines start with results.

IC50 [4] [µM]	Structure (SMILES)	Activity (Danio rerio [1])	Activity (Danio rerio [2]) [%]	Activity (Danio rerio [3]) [%]	Activity (Danio rerio [5])
17.4	Oc1ccc([C@@H]2Oc3c(c(O)cc4c3[C@@H]3c5c(O)cc6c(c5O[C@](c5ccc(O)c(O)c5)(O4)[C@H]3O)[C@@H]3c4c(O)cc(O)cc4O[C@](c4ccc(O)cc4)(O6)[C@H]3O)C[C@H]2O)cc1	Non-toxic	164.1	157.7	–
39.8	Oc1ccc([C@@H]2Oc3c(c(O)cc4c3[C@@H]3c5c(O)cc6c(c5O[C@](c5ccc(O)cc5)(O4)[C@H]3O)[C@@H]3c4c(O)cc(O)cc4O[C@](c4ccc(O)cc4)(O6)[C@H]3O)C[C@H]2O)cc1	–	–	–	Active
34.7	Oc1ccc([C@@H]2Oc3c(c(O)cc4c3[C@@H]3c5c(O)cc(O)cc5O[C@](c5ccc(O)cc5)(O4)[C@H]3O)C[C@H]2O)cc1	–	–	–	Active
